CYP2C9 inhib = blocks human cytochrome P450 2C9 | P11712 | 96,000 compounds, 20% hits | inhibition, % at 5 µM | CYP2C9 Supersomes, luciferin-H conversion, luminescence | AID 777;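 active = blocking of liver enzyme CYP2C9 beyond about 50% at 5 µM, limit read from the data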
Target sequence (P11712 whole entry, looked up): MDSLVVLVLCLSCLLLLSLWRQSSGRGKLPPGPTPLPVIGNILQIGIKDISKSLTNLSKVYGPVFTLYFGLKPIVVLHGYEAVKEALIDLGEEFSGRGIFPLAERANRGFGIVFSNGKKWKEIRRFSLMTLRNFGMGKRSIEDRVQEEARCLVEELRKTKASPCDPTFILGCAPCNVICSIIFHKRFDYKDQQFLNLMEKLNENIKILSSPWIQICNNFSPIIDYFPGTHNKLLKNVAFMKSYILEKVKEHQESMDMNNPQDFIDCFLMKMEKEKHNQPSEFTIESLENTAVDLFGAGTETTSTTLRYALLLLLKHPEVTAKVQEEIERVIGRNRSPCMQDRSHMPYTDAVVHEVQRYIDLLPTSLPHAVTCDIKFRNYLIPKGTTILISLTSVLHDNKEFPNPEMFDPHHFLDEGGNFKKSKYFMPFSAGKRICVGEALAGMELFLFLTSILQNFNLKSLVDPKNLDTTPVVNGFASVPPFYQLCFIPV
CYP2C9 activ = CYP2C9 (human) activation | AID 1024 | 96,000 compounds, 1.4% hits | recombinant CYP2C9, luciferin-H conversion, luminescence; hits give high values; factor 1 = untreated enzyme, 0 = blocked | activation factor at 5 µM;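 active = activation factor of 2 or more for CYP2C9 at a 5 µM dose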
CYP2C19 activ = increases human CYP2C19 enzyme activity; P33261; recombinant CYP2C19, luciferin-H EGE luminescence; hits give high values; 0 = fully inhibited enzyme, 1 = untreated enzyme; activation factor at 5 µM; 96,000 tested, under 10 active;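 active = activation factor of at least 2 at 5 µM in the primary screen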
Ecoli tolC = E. coli tolC mutant growth inhibition | AID 573 | E. coli BW25113 tolC mutant growth, OD615 | 65,000 compounds, 2.2% hits | growth inhibition, % at 10 µM (by protocol);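 active = growth inhibition at or above a cutoff equal to the mean over every tested compound plus 3 SD, cut at about 60% in these data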;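 note: growth measured after 20 h incubation at 37 °C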
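Test system: tolC-deleted E. coli BW25113; medium: LB with kanamycin 50 µg/mL; compound: single-point testing at 10 µM; incubation: 20 h compound exposure of bacteria at 37 °C; signal: OD at 615 nm; evaluation: growth inhibition in percent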
CYP2C19 inh = inhibitors of human CYP2C19; inhibition, % at 5 µM; 96,000 compounds, 21% hits; P33261; CYP2C19 Supersomes, luciferin-H EGE luminescence, 30 min;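 active = CYP2C19 inhibition above a set limit at 5 µM in the primary screen, cut at about 50% in these data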
E coli WT exp = growth inhibitors of E. coli BW25113 wild type | growth inhibition, % at 100 µM | OD600 absorbance | 98,000 compounds, 0.15% hits;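 active = growth inhibition above about 50% at one test dose, limit read from the data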;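 note: growth measured after 20 h incubation at 37 °C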
A number is an active result; – = inactive; · = not tested or not shown. A selection: hits, their analogues and other compounds. The true share with any hit is near 29%.

SMILES	CYP2C9 inhib	CYP2C9 activ	CYP2C19 activ	Ecoli tolC	CYP2C19 inh	E coli WT exp
CCCCc1nc2ccccc2c(=O)n1-c1ccc(Cl)cc1[N+](=O)[O-]	–	–	–	·	–	–
Cc1sc2nc(COC(=O)Cc3ccccc3)[nH]c(=O)c2c1C	60.5	–	–	·	–	–
O=C(Nc1ccc(Cl)cc1)O/N=C(\c1ccccc1)c1ccccn1	56.7	–	–	·	–	–
O=C(COc1ccc2ccccc2c1)N1CCN(Cc2c[nH]c3ccccc23)CC1	–	–	–	·	–	–
CCC(=Nc1ccc2c(c1)CCC2)c1c(O)n(C)c(=O)n(C)c1=O	–	–	–	–	–	·
CC(=O)c1cccc(OCC(O)CN2CC=C(c3ccccc3)CC2)c1 (stereo unspecified)	51.2	–	–	–	55.2	–
CC(C)c1cccc(C(C)C)c1OCCn1ccnc1	78.0	–	–	–	99.2	–
COc1ccc(CCC(=O)N2CCC3(CC2)OCCO3)cc1	–	–	–	–	75.4	–
Oc1ccc(C2NCc3ccccc3-n3cccc32)cc1Cl (stereo unspecified)	88.9	–	–	–	98.2	–
CC(C(=O)N1CCC2(CC1)OCCO2)C1Sc2ccccc2NC1=O (stereo unspecified)	–	–	–	–	95.3	–
COc1ccc2c(c1)c(C(=O)O)c(C)n2CC(C)C	–	–	–	–	84.7	–
Fc1cccc(CCNCc2ccccn2)c1	–	–	–	·	–	–
Cc1cc(C)c(C(=O)CN2CCOCC2)c(C)c1	–	–	–	–	–	–
O=C(CNS(=O)(=O)c1cccs1)N1CCC2(CC1)OCCO2	–	–	–	–	51.8	–
COc1cccc(OCC(=O)N2CCN(C)CC2)c1	–	–	–	–	54.4	–
Cc1ccc(C)c(C2(O)CC(C)N(C)CC2C)c1 (stereo unspecified)	–	–	–	–	–	–
O=C(COc1ccc(Cl)cc1Cl)N1CCN(C/C=C/c2ccccc2)CC1	55.8	–	–	·	–	–
Cc1ccc2c(c1)CC1(CN2C)C(=O)NC(=O)N(C(C)C)C1=O (stereo unspecified)	–	–	–	–	81.8	–
CCC(COC(=O)NC)NC(=O)Oc1ccccc1 (stereo unspecified)	–	–	–	·	–	–
Cc1ccc2c(c1)CC1(CN2C)C(=O)NC(=O)N(CCC2=CCCCC2)C1=O (stereo unspecified)	–	–	–	–	–	–
COc1cc(/C=C2\C(=O)NC(=O)N(c3ccccc3)C2=O)cc(OC)c1O	–	–	–	·	–	–
COc1ccc(S(=O)(=O)NC(CC(=O)N2CCC3(CC2)OCCO3)C(C)C)cc1 (stereo unspecified)	–	–	–	·	–	–
Nc1c(C(=O)OCC2CCCO2)c2nc3ccccc3nc2n1Cc1cccs1 (stereo unspecified)	57.4	–	–	–	–	–
CNCCc1nc(N)n[nH]1	–	–	–	–	–	–
Nc1ccc(C2(c3ccc(N)cc3)CN3CCC2CC3)cc1	–	–	–	–	–	–
SMILES	CYP2C9 inhib	CYP2C9 activ	CYP2C19 activ	Ecoli tolC	CYP2C19 inh	E coli WT exp
Cc1ccc(N2C(=O)NC(=O)/C(=C/c3ccc(OC(=O)c4cccs4)cc3)C2=O)cc1	–	–	–	·	53.8	–
COc1cc(NC(=O)CN2C3CCC2CC(O)(c2cccnc2)C3)cc(OC)c1 (stereo unspecified)	–	–	–	·	–	–
CCC(C)N1C(=O)NC(=O)C2(Cc3cc(C)ccc3N(C)C2)C1=O (stereo unspecified)	69.7	–	–	–	89.4	–
CCOc1cc(C=C2C(=O)NC(=O)NC2=O)ccc1OS(=O)(=O)c1ccccc1	–	–	–	·	54.2	–
COc1ccc(C2SCC(=O)Nc3c2c(C)nn3C2CCOC(C)(C)C2)cc1OC (stereo unspecified)	–	–	–	·	–	–
Cc1ccc(S(=O)(=O)Cc2ccc(C(=O)N3CCC4(CC3)OCCO4)o2)cc1	70.2	–	–	–	61.6	–
CC(O)(CS(=O)(=O)c1ccccc1)C(=O)Nc1cccc(C(F)(F)F)c1 (stereo unspecified)	–	–	–	·	69.1	–
COc1ccc(S(=O)(=O)NC(CC(=O)N2CCC3(CC2)OCCO3)c2ccco2)cc1 (stereo unspecified)	51.1	–	–	–	75.9	–
CC(C)OCCCNC(=O)c1c(N)n(Cc2cccs2)c2nc3ccccc3nc12	91.0	–	–	–	–	–
Cc1cc(OCC(=O)Nc2c(C)n(C)n(-c3ccccc3)c2=O)c2c3c(c(=O)oc2c1)CCC3	–	–	–	–	–	·
Cn1c(O)c(C=NC2CC(C)(C)NC(C)(C)C2)c(=O)n(C)c1=O	–	–	–	–	–	–
Cc1cccc(C(=O)NC(Oc2ccccc2)C(Cl)(Cl)Cl)c1 (stereo unspecified)	–	–	–	·	–	–
O=P(O)(O)C12CC3CC(CC(C3)C1)C2	62.3	–	–	–	–	–
O=P(Nc1ccccc1)(Nc1ccccc1)Oc1cccc(Cl)c1	50.6	–	–	·	–	–
CCC(C(=O)N1CCC2(CC1)OCCO2)c1ccccc1 (stereo unspecified)	·	·	·	–	·	–
CC(C)N1CCC2(CC1)NC(CO)(CO)CO2	–	–	–	–	–	–
OC1(c2ccc(F)cc2)CC2CCC(C1)N2Cc1nnnn1C1CCCC1 (stereo unspecified)	81.1	–	–	–	87.7	–
COc1ccc(Oc2cc(NC(=O)c3nn(C)cc3[N+](=O)[O-])cc([N+](=O)[O-])c2)cc1	90.7	–	–	·	65.5	–
Cc1ccc(S(=O)(=O)CC(C)(O)C(=O)Nc2cccc(C(F)(F)F)c2)cc1 (stereo unspecified)	–	–	–	·	–	–
Cc1ccc2nc(-c3ccncc3)cc(C(=O)N3CCC4(CC3)OCCO4)c2c1	50.8	–	–	–	–	–
CNP1(NC)=NC(C(F)(F)F)=NC(C(F)(F)F)=N1	–	–	–	–	–	–
COc1cccc(-n2c(O)c(C=NCCN3CCOCC3)c(=O)[nH]c2=O)c1	–	–	–	–	–	–
O=C(COc1ccc(Br)cc1)N1CCN(Cc2c[nH]c3ccccc23)CC1	89.2	–	–	·	85.6	–
CCC(=NCc1ccc(F)cc1)c1c(O)n(C)c(=O)n(C)c1=O	66.6	–	–	–	84.3	–
Cn1c(O)c(C=NC2CCN(Cc3ccccc3)CC2)c(=O)n(C)c1=O	·	·	·	–	·	·
CC(C)(C)N1Cc2ccccc2C1=N	–	–	–	·	–	–
CC(O)(CS(=O)(=O)c1cccc(C(F)(F)F)c1)C(=O)Nc1ccc(C(F)(F)F)cc1 (stereo unspecified)	–	–	–	·	83.0	–
O=C(c1cc(=O)[nH]c2ccc(Br)cc12)N1CCC2(CC1)OCCO2	–	–	–	–	–	–
CN(C)CCc1nn[nH]n1	·	·	·	–	·	–
c1ccc(Cn2ccnc2)cc1	·	·	·	–	·	·

Source: PubChem BioAssay (several laboratories)
